Reference: ChEMBL document CHEMBL1782010, “Synthesis and evaluation of quinoxaline derivatives as potential influenza NS1A protein inhibitors” (Bioorg Med Chem Lett, 2011)
pIC50: −log10 of the molar value. Active and inactive are the calls of the source. The calls are words filed in the database; no cut-off is given here.

Key:
[1] = system: Nucleic Acid; assay: Binding affinity to double strand RNA assessed as denaturation of double strand RNA to single strand RNA at 50 uM after 1 hr by fluorescence polarization assay; assay type: nucleic-acid assay
Summary of the method: (§1)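 Counter-screen of FAM-dsRNA alone, with no NS1A target, by an analogous fluorescence polarization assay at 50 μM compound. Reported as % intercalation: a positive sign means intercalation into the dsRNA, a negative sign means denaturation of the dsRNA to single strands. Duplicates averaged.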

[2] = system: Influenza A virus (A/udorn/1972(H3N2)); assay: Inhibition of Influenza A/Udorn/72/H3N2 full length GST-tagged NS1A/FAM-double strand RNA-interaction at 50 uM after 1 hr by fluorescence polarization assay
Summary of the method: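 Fluorescence polarization: carboxyfluorescein-labelled dsRNA (FAM-dsRNA) probe binds NS1A protein, which raises polarization. Disruption of binding read at 50 μM compound and reported as % binding. Run in duplicate; values averaged.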

[3] = system: Nucleic Acid; assay: Binding affinity to double strand RNA assessed as compound intercalation to double strand RNA at 50 uM after 1 hr by fluorescence polarization assay; assay type: nucleic-acid assay; summary of the method: as §1
[4] = Inhibition of Influenza A/Udorn/72/H3N2 full length GST-tagged NS1A/FAM-dsRNA-interaction after 1 hr by fluorescence polarization assay; parameters: species or system Influenza A virus (A/udorn/1972(H3N2))
Summary of the method: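 Dose-dependent version of the FAM-dsRNA/NS1A fluorescence polarization binding assay. The rise in polarization on probe binding to NS1A gives the read-out, and IC50 is taken from the dose-response. Run in duplicate; values averaged.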

[5] = system: Influenza A virus; assay: Antiviral activity against Influenza A/Udorn/72 virus infected in MDCK cells assessed as inhibition of viral growth at 30 uM treated 1 hr after infection measured up to 15 hrs by plaque assay relative to control; assay type: functional, Influenza A virus (A/udorn/1972(H3N2))
Summary of the method: (§2)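 MDCK cells infected with influenza A/Udorn/72, either at MOI 5 (single-cycle growth) or at MOI 0.001 (multiple-cycle growth). After 1 h infection, growth medium containing compound diluted in DMSO was added; control received 0.1% DMSO. Virus yield was followed over time as growth curves.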

[6] = system: Influenza A virus; assay: Antiviral activity against Influenza A/Udorn/72 virus infected in MDCK cells assessed as reduction of plaque forming unit at 60 uM treated 1 hr after infection measured after 36 hrs by plaque assay; assay type: functional, organism-based; details: Influenza A virus (A/udorn/1972(H3N2)); summary of the method: as §2

SMILES | Activity [1] [%] | inhibition [2] [%] | Activity [3] [%] | other results
O=C(NCc1ccccc1F)c1ccc2nc(-c3ccco3)c(-c3ccco3)nc2c1 | -11.3 | 11.6 | – | –
c1ccc(-c2nc3ccccc3nc2-c2ccccn2)nc1 | – | -3.1 | 2.3 | –
O=[N+]([O-])c1ccc2nc(-c3ccccn3)c(-c3ccccn3)nc2c1 | -5.6 | 7.8 | – | –
c1coc(-c2nc3ccccc3nc2-c2ccco2)c1 | -23.7 | 7.3 | – | –
COc1cccc(CNC(=O)c2ccc3nc(-c4ccco4)c(-c4ccco4)nc3c2)c1 | – | 74 | 4.5 | pIC50 [4]: 5.21
O=C(NCc1cccs1)c1ccc2nc(-c3ccco3)c(-c3ccco3)nc2c1 | -10.5 | 8.2 | – | –
COc1ccc(-c2nc3ccc([N+](=O)[O-])cc3nc2-c2ccc(OC)cc2)cc1 | – | – | 113 | –
COc1ccc2nc(-c3ccccc3OC)c(-c3ccccc3OC)nc2c1 | -5 | 4.4 | – | –
COc1ccccc1-c1nc2ccc([N+](=O)[O-])cc2nc1-c1ccccc1OC | -3.7 | 6.7 | – | –
COc1cc(CNC(=O)c2ccc3nc(-c4ccco4)c(-c4ccco4)nc3c2)cc(OC)c1OC | -4.7 | 53.6 | – | –
Oc1ccc2nc(-c3ccccc3O)c(-c3ccccc3O)nc2c1 | – | 10.9 | 0.9 | –
COc1ccc(-c2nc3ccc(OC)cc3nc2-c2ccc(OC)cc2)cc1 | – | 1.8 | 5.7 | –
COc1ccccc1-c1nc2ccccc2nc1-c1ccccc1OC | -6.7 | 5 | – | –
Oc1ccc(-c2nc3ccc(O)cc3nc2-c2ccc(O)cc2)cc1 | – | 38.8 | 29.5 | –
O=C(O[C@@H]1Cc2c(O)cc(O)cc2O[C@@H]1c1cc(O)c(O)c(O)c1)c1cc(O)c(O)c(O)c1 | – | 89 | – | –
O=[N+]([O-])c1ccc2nc(-c3cccc(O)c3)c(-c3cccc(O)c3)nc2c1 | -15.8 | 42.8 | – | –
Oc1cccc(-c2nc3ccc(O)cc3nc2-c2cccc(O)c2)c1 | – | 25 | 18.2 | –
O=[N+]([O-])c1ccc2nc(-c3ccc(O)cc3)c(-c3ccc(O)cc3)nc2c1 | -32 | 19.5 | – | –
COC(=O)c1ccc2nc(-c3ccco3)c(-c3ccco3)nc2c1 | -12.3 | 76 | – | pIC50 [4]: 4.13
O=C(O)c1ccc2nc(-c3ccc(O)cc3)c(-c3ccc(O)cc3)nc2c1 | -7.7 | 13.3 | – | –
Oc1cccc(-c2nc3ccccc3nc2-c2cccc(O)c2)c1 | -4.8 | 10.9 | – | –
O=C(O)c1ccc2nc(-c3ccccn3)c(-c3ccccn3)nc2c1 | – | 15.7 | 2.9 | –
COc1cccc(-c2nc3ccccc3nc2-c2cccc(OC)c2)c1 | -6 | 1.4 | – | –
O=C(NCc1ccc(F)cc1)c1ccc2nc(-c3ccco3)c(-c3ccco3)nc2c1 | – | 49 | 6.3 | –

SMILES | Activity [1] [%] | inhibition [2] [%] | Activity [3] [%] | other results
COC(=O)c1ccc(CNC(=O)c2ccc3nc(-c4ccco4)c(-c4ccco4)nc3c2)cc1 | – | 47.9 | 8.8 | –
COc1ccc(CNC(=O)c2ccc3nc(-c4ccco4)c(-c4ccco4)nc3c2)cc1OC | – | 39.5 | 5.6 | –
Oc1ccccc1-c1nc2ccccc2nc1-c1ccccc1O | – | -0.9 | -1 | –
COc1cccc(-c2nc3ccc([N+](=O)[O-])cc3nc2-c2cccc(OC)c2)c1 | – | 1.5 | 1.9 | –
COc1ccc2nc(-c3ccco3)c(-c3ccco3)nc2c1 | – | 54.3 | -3.2 | –
O=C(NCc1cccc(F)c1)c1ccc2nc(-c3ccco3)c(-c3ccco3)nc2c1 | -11.6 | 13.6 | – | –
COC(=O)CNC(=O)c1ccc2nc(-c3ccco3)c(-c3ccco3)nc2c1 | -27.9 | 26.7 | – | –
COc1cccc(-c2nc3ccc(C(=O)O)cc3nc2-c2cccc(OC)c2)c1 | -4.4 | 9.1 | – | –
O=[N+]([O-])c1ccc2nc(-c3ccc4c(c3)OCO4)c(-c3ccc4c(c3)OCO4)nc2c1 | – | 56.6 | 24.4 | –
c1ccc2nc(-c3ccc4c(c3)OCO4)c(-c3ccc4c(c3)OCO4)nc2c1 | – | 1.5 | 7.9 | –
COc1ccccc1CNC(=O)c1ccc2nc(-c3ccco3)c(-c3ccco3)nc2c1 | -17.7 | 29.5 | – | –
O=C(O)c1ccc2nc(-c3ccc4c(c3)OCO4)c(-c3ccc4c(c3)OCO4)nc2c1 | -4.8 | 23.2 | – | –
COc1ccc(-c2nc3ccccc3nc2-c2ccc(OC)cc2)cc1 | – | 0.5 | 1.4 | –
O=[N+]([O-])c1ccc2nc(-c3ccco3)c(-c3ccco3)nc2c1 | – | 25.5 | 25.9 | –
COc1ccc(-c2nc3ccc(C(=O)O)cc3nc2-c2ccc(OC)cc2)cc1 | -4.8 | 4.5 | – | –
COc1ccccc1-c1nc2ccc(C(=O)O)cc2nc1-c1ccccc1OC | -2.5 | 2.8 | – | –
O=C(O)c1ccc2nc(-c3cccc(O)c3)c(-c3cccc(O)c3)nc2c1 | – | 28.7 | -3.4 | –
COc1cccc(-c2nc3ccc(OC)cc3nc2-c2cccc(OC)c2)c1 | -8.4 | 7.2 | – | –
O=C(NCc1ccco1)c1ccc2nc(-c3ccco3)c(-c3ccco3)nc2c1 | – | 79.5 | 5.9 | fold change (FC) [5]: 10; Activity [6]: inactive; pIC50 [4]: 5.46
O=C(O)c1ccc2nc(-c3ccco3)c(-c3ccco3)nc2c1 | – | 60.9 | 5.8 | –
O=C(NCc1ccccn1)c1ccc2nc(-c3ccco3)c(-c3ccco3)nc2c1 | -9.6 | 64.7 | – | pIC50 [4]: 4.36
Oc1ccc(-c2nc3ccccc3nc2-c2ccc(O)cc2)cc1 | – | 10.2 | 8.5 | –
COc1ccc(CNC(=O)c2ccc3nc(-c4ccco4)c(-c4ccco4)nc3c2)cc1 | – | 44 | 7.6 | –
